Compounds with a hit are over-represented: about 2.5% of the library has one in this group of screens.
Tb hexokinase: T. brucei hexokinase 1 inhibition. inhibition, % at 10 µM. AID 1430. 0.11% of 220,000 active. recombinant TbHK1, G6PDH-coupled NADH A340;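 active means inhibition of 50% or more in the single-dose primary screen; inactive means inhibition below 50%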
HKDC1 inh: inhibitors of human hexokinase HKDC1 | Q2TB90 | recombinant HKDC1, G6PDH/diaphorase resazurin coupled fluorescence | inhibition, % at 20 µM | 0.16% of 340,000 active | AID 493160;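 active means inhibition above about 35% when tested at 20 µM, limit read from the data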;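 further: plate controls were DMSO wells with enzyme for no effect and DMSO wells lacking enzyme for full effect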
Target sequence (Q2TB90 whole entry, looked up): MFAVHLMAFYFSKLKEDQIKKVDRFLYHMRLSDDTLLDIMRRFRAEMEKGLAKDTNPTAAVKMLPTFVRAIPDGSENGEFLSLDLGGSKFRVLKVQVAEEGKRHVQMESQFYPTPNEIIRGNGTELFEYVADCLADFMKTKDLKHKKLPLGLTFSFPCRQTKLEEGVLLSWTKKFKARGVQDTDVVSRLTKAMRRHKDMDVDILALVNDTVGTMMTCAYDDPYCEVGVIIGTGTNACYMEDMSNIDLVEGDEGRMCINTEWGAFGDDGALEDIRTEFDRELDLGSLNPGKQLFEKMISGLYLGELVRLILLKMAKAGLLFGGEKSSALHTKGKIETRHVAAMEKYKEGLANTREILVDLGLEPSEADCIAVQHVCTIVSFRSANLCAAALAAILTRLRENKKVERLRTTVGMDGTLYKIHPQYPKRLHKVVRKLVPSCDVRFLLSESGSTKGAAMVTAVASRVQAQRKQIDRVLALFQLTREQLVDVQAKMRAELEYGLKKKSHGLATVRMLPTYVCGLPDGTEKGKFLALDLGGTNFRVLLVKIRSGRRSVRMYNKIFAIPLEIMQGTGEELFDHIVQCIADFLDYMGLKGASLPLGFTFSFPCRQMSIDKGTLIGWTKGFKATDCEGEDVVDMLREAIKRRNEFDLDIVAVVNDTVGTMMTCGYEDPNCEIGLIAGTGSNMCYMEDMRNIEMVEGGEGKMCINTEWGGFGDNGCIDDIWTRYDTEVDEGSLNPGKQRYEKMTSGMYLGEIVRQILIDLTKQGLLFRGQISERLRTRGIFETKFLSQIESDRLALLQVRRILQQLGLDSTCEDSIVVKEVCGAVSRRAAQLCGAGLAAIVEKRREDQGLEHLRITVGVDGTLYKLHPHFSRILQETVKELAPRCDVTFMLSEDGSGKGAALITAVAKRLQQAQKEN
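Assay system – recombinant HKDC1 (HK5) hexokinase enzyme, produced in-house · Input – HKDC1 at 5 µg/mL · Reagent – glucose plus 1 mM ATP as hexokinase substrates · Timing – 90 min reaction incubation at room temperature, dark · Measured by – G6PDH/diaphorase-coupled fluorescence, 1 mM NADP, 100 µM resazurin, 525/613 nm · Benchmarks – DMSO-enzyme wells negative, buffer-substituted wells positive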
EP2 modulator: EP2 receptor (human) modulation; induction, % at 25 µM; 0.83% of 260,000 active; EP2-expressing cells, cAMP HTRF FRET, PGE2 co-stimulation; P43116; AID 940;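 active means compounds whose cAMP rise, as percent of the full-agonist control response, exceeds 60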;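 further: rat C6 glioma line stably carrying human EP2 under a CMV promoter; the protocol text gives 20 µM as final concentration; 100% = response of wells given 1 µM PGE2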
PfG6PD inh: PfG6PD (Plasmodium falciparum) enzyme inhibition | PfGluPho enzyme, NADPH resazurin-diaphorase fluorescence | inhibition, % at 20 µM | 0.78% of 350,000 active;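 active means inhibition reaching at least a set limit at 20 µM in the primary screen, cut at about 59% in these data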;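 further: 0% = DMSO wells with substrate and 100% = DMSO wells lacking glucose-6-phosphate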
PHOSPHO1 block: inhibitors of human PHOSPHO1 phosphatase; Q8TCT1; 1.1% of 290,000 active; inhibition, % at 13.3 µM; recombinant PHOSPHO1, absorbance phosphatase assay; AID 1565; in the data active means inhibition above about 60%
EP2 antag: EP2 receptor (human) inhibition | P43116 | C6 glioma cells expressing human EP2, cAMP TR-FRET; cells stimulated with saturating PGE2 | inhibition, % at 25 µM | 0.52% of 260,000 active;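 active means percent inhibition above 40 after rounding to a whole number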;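 further: rat C6 glioma host cells with rolipram phosphodiesterase inhibitor present; the protocol text gives 20 µM as final concentration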
HKDC1 act conf2: confirmation of human HKDC1 activators. inhibition, % at 20 µM. shares compounds with HKDC1 inh. recombinant HKDC1, G6PDH/diaphorase resazurin fluorescence; stronger effect = lower value. 14% of 740 active;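 active means inhibition at or below a set negative limit, negative inhibition meaning the enzyme was activated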
Active calls of the source: *; nt = no result given.

SMILES | Tb hexokinase | HKDC1 inh | EP2 modulator | PfG6PD inh | PHOSPHO1 block | EP2 antag | HKDC1 act conf2
CCCC(=O)C1=C(O)C(C(=O)OC)C(C)(C)CC1=Nc1ccccc1 (stereo not given) | -18 | -2 | 12 | -22 | -13 | 11 | nt
COc1ccccc1C1=NNC(=Nc2cccc(S(=O)(=O)N(C)C)c2)SC1 | -9 | -202 | -27 | 41 | 52 | 9 | -177*
Cc1cc(C)n2nc(SCc3nnc(SCc4ccccc4C)s3)nc2n1 | -7 | 53* | 9 | 7 | -2 | 4 | 69
COc1ccc(N(C(=O)CCl)C(C(=O)NCCc2ccccc2)c2cccs2)cc1Cl (stereo not given) | -1 | 32 | 10 | -1 | -2 | 1 | 21
O=C(O)c1cc(O)c2c(c1)[C@@H]([C@H]1c3cc(C(=O)O)cc(O)c3C(=O)c3c(O[C@@H]4O[C@H](CO)[C@@H](O)[C@H](O)[C@H]4O)cccc31)c1cccc(O[C@@H]3O[C@H](CO)[C@@H](O)[C@H](O)[C@H]3O)c1C2=O | nt | 80* | nt | 30 | nt | nt | 34
COC(=O)c1sc(-c2ccc(C(C)(C)C)cc2)cc1NC(=O)c1ccccc1C(=O)O | -8 | 12 | -58 | -32 | 27 | 16 | nt
O=C(CSc1nc2ccc(Cl)cc2[nH]1)Nc1ccccc1F | nt | nt | -25 | nt | nt | 3 | nt
COc1ccc(C(=O)/C=C/Sc2nc3ccccc3o2)cc1 | -11 | 38* | -54 | 27 | 16 | 5 | 4
CC(=O)Nc1ccc(Nc2ncnc3c2cnn3-c2ccccc2)cc1 | 14 | 15 | -20 | -3 | 2 | 34 | nt
Cc1occc1-c1nnc(SCC(=O)NC(C)(C)C)n1CCc1ccccc1 | nt | nt | 15 | nt | nt | 15 | nt
NS(=O)(=O)c1ccc(N=Nc2c(=O)[nH]n3c(=O)c4c([nH]c23)CCCC4)cc1 | -6 | 40* | 15 | 26 | 28 | 6 | 72
CC(C)C(Nc1ncnc2sc3c(c12)CCCC3)C(=O)O (stereo not given) | nt | nt | -5 | nt | nt | 11 | nt
CC1CCc2c(sc3nc(C(C)C)n4c(SCC(=O)N5CCCC5)nnc4c23)C1 (stereo not given) | nt | nt | 13 | nt | nt | 5 | nt
CCc1ccccc1NC(=O)Cn1cnc2sc3c(c2c1=O)CCC(C)C3 (stereo not given) | nt | nt | 1 | nt | nt | 3 | nt
Cc1cc(NC(=O)c2ccc(Cl)cc2)no1 | 1 | 18 | 1 | 18 | 28 | 6 | nt
COC(=O)Cn1c2ccc(F)cc2c2nc(C)sc21 | 6 | -92 | -6 | 13 | 53 | 3 | -90*
COc1ccc(CN2C(=O)c3cccnc3C2O)cc1 (stereo not given) | 2 | 41* | 10 | 14 | -20 | 1 | 36
CC(=NNC(=S)Nc1cccc(C)c1)c1ccccn1 | nt | -38 | nt | 44 | nt | nt | -60*
COc1cc(/C=C2\SC(=O)N(c3ccc(Cl)cc3)C2=O)cc([N+](=O)[O-])c1O | -2 | 44* | 4 | 16 | 24 | 3 | -27
CCC(c1nnnn1CCc1ccccc1)N(Cc1cc2cccc(C)c2[nH]c1=O)C1CCCCC1 (stereo not given) | nt | nt | 30 | nt | nt | 9 | nt
CCOC(=O)c1c(Nc2ccccc2)sc(/C=C2\C=Nc3ccccc32)c1O | -13 | -7 | -8 | -8 | -2 | 8 | nt
CCn1c(-c2ccc3c(c2)c(C)c(C)n3C)n[nH]c1=S | nt | nt | -62 | nt | nt | 9 | nt
O=C(CN1CCC(N2CCCCC2)CC1)c1ccc2c(c1)OCCO2 | nt | nt | -13 | nt | nt | 11 | nt
O=C(NN1CCOCC1)c1ccc(Cl)c([N+](=O)[O-])c1 | nt | 36* | nt | 5 | 36 | nt | -34
O=C(COC(=O)c1ccco1)Nc1cccc(Cl)c1Cl | nt | nt | -11 | nt | nt | 4 | nt
SMILES | Tb hexokinase | HKDC1 inh | EP2 modulator | PfG6PD inh | PHOSPHO1 block | EP2 antag | HKDC1 act conf2
Cc1ccccc1C1(O)CCN(Cc2cn(CCCO)c3ccccc23)CC1 | nt | nt | -79 | nt | nt | 7 | nt
C[n+]1c(-c2ccccc2)cc2c(=Cc3ccccc3)c3ccccc3n21 | nt | 42* | nt | 21 | nt | nt | -18
COc1ccc(C(=O)/C=C/c2ccsc2)cc1CSCC(=O)O | nt | 36* | nt | 0 | 33 | nt | -10
CCn1c(=O)n(CC)c2cc(N3CCCC3)c(NC(=O)c3ccccc3OC)cc21 | nt | -37 | nt | 7 | 30 | nt | -20
C#CCOc1cccc(CN(Cc2ccccn2)C2CC(C)(C)NC(C)(C)C2)c1 | nt | nt | -75 | nt | nt | 11 | nt
O=S(=O)(CCSc1nc2ccccc2s1)c1nc2ccccc2s1 | -15 | 39* | 4 | 27 | 76* | 3 | 0
CCOC(=O)C1=C(C)Nc2nc(SCC)nn2C1c1ccc(OC)cc1 (stereo not given) | -7 | -4 | 18 | -18 | -16 | 4 | nt
O=C1c2ccccc2C(=O)c2c(NCCCN(CCO)CCO)cccc21 | 7 | -2 | -77 | 15 | 48 | 16 | nt
Cc1cc(NC(=O)c2cccc(F)c2)ccc1NC(=O)c1ccco1 | nt | nt | -44 | nt | nt | 11 | nt
O=C(O)c1ccccc1NS(=O)(=O)c1ccc(N/N=C/c2cccc(O)c2O)c([N+](=O)[O-])c1 | nt | 36* | nt | -49 | nt | nt | 26
Cc1nc(NC(=O)c2ccc(Cl)c(Cl)c2)sc1C | nt | nt | -48 | nt | nt | 11 | nt
C=CC[N+]1(CC#Cc2ccc(C)cc2)CCCCC1 | nt | nt | 0 | nt | nt | 9 | nt
Cc1cccc2c(N=NC(=O)c3ccc(NS(=O)(=O)c4cccs4)cc3)c(O)[nH]c12 | nt | 36* | nt | 59 | nt | nt | 63
COc1cccc(OC)c1C(=O)N(C)c1nc(-c2ccc(F)cc2)cs1 | nt | nt | 21 | nt | nt | 7 | nt
COc1cc(OC)c(OC)cc1CCC(C)NCCC(c1ccccc1)c1ccccc1 (stereo not given) | nt | 81* | nt | 18 | -20 | nt | -24
COC1=C(OC)C(=O)c2ccccc2C1=O | nt | nt | -16 | nt | nt | 23 | nt
C=C(C)Cn1c(=S)[nH]c2c1c(=O)[nH]c(=O)n2C | nt | nt | -9 | nt | nt | 6 | nt
O=C(c1ccc2c3c(cccc13)CC2)C1CCCN(Cc2cccnc2)C1 (stereo not given) | -9 | 3 | -52 | 6 | 29 | 5 | nt
O=C(O)c1ccc2c(=O)n(-c3ccccc3)c(=S)[nH]c2c1 | -7 | 84* | 15 | 29 | 30 | 3 | -2
Cc1ccc(C)c(-n2c3nc(=O)[nH]c(=O)c-3cc3cc([N+](=O)[O-])ccc32)c1 | 12 | 47* | -31 | 48 | -24 | 16 | 39
COc1nc(-c2ccc(C)cc2)ccc1-c1noc(-c2ccncc2)n1 | nt | nt | -9 | nt | nt | 8 | nt
O=C(CSc1nnc(-c2cccnc2)s1)Nc1ccnc2ccccc12 | 0 | 35 | -15 | 28 | 6 | 10 | 18
COc1ccc2nc(SCC(=O)N3c4ccccc4CC3C)c(C#N)cc2c1 (stereo not given) | nt | nt | 42 | nt | nt | 13 | nt
COc1ccc(C2=CC3=C(Br)C(=O)C(C)(OC(=O)c4ccco4)C(=O)C3=CO2)cc1 (stereo not given) | -19 | 42* | 4 | 10 | 9 | 14 | -7
CCC(CO)NC(=O)C(=O)Nc1ccc2c(c1)OCO2 (stereo not given) | nt | nt | -26 | nt | nt | 15 | nt
SMILES | Tb hexokinase | HKDC1 inh | EP2 modulator | PfG6PD inh | PHOSPHO1 block | EP2 antag | HKDC1 act conf2
O=c1c2ccccc2ncn1-c1ccc(Cl)cc1 | -12 | -3 | 0 | -13 | 24 | 13 | nt
COc1c(O)cc2oc(-c3ccc(O)cc3)cc(=O)c2c1O | -35 | 4 | -6 | 7 | 13 | 14 | nt
Cc1cc(C)c2cc(C)c3nnc(SCC(=O)NCc4ccc5c(c4)OCO5)n3c2c1 | -12 | 32 | 9 | -6 | 34 | 10 | 31
Cc1ccccc1Nc1nc(N)nc(CSc2nnc3sc4ccccc4n23)n1 | -3 | 36* | -21 | 35 | 55 | 7 | 33
O=C1C(Cl)=C(N2CCN(c3ccccc3[N+](=O)[O-])CC2)C(=O)c2ccccc21 | -8 | 40* | -28 | 17 | -5 | 23 | -9
COc1ccc2c(c1)/C(=C\c1cccc(/C=C3/C(=O)Nc4ccc(OC)cc43)n1)C(=O)N2 | nt | 37* | nt | 22 | nt | nt | 24
COC1=CC(=O)C(OC)=C(OC)C1=O | nt | 76* | nt | 120* | nt | nt | 72

Assay outcomes from PubChem.
